Data from ChEMBL document CHEMBL1949640, “Discovery of substituted biphenyl oxazolidinone inhibitors of cholesteryl ester transfer protein” (ACS Med Chem Lett, 2011).
Each block holds one molecule with its values, some of them ahead of it.

How the values were obtained:
[1] = molecular target: T1, Cholesteryl ester transfer protein (Homo sapiens, UniProt P11597); test: Inhibition of CETP-mediated BODIPY-labeled cholesteryl ester transfer after 45 mins by FRET analysis
T1 sequence (P11597 whole entry): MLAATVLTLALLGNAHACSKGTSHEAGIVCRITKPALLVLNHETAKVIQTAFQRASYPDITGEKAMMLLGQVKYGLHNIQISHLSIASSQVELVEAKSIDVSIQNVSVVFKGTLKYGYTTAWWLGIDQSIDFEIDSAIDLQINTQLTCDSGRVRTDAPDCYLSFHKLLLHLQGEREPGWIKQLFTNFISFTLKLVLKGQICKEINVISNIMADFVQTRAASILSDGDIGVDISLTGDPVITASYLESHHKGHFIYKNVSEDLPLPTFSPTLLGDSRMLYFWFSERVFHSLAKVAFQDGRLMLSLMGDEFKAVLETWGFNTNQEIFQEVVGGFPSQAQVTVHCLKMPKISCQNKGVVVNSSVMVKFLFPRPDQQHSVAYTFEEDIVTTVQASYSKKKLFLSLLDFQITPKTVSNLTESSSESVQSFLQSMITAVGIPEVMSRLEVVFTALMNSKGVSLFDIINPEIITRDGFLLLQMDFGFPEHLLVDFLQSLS
In short: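 Fluorescence transfer assay of cholesteryl ester transfer by CETP. IC50 taken from 10-point titrations, reported as the average of three or more titrations, the average of two, or a single titration.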

[2] = (§1) Clearance in mouse; format: ADME, organism-based; conditions: in vivo
[3] = Volume of distribution in mouse; format: ADME, organism-based; conditions: in vivo
[4] = Oral bioavailability in mouse; format: ADME, organism-based; conditions: in vivo
Mus musculus = species: Mus musculus; test: as §1; format: ADME, organism-based; conditions: in vivo
[5] = molecular target: T2, Cholesteryl ester transfer protein (Homo sapiens) (UniProt P11597); test: Inhibition of CETP-mediated BODIPY-labeled cholesteryl ester transfer at 100 uM after 45 mins by FRET analysis
T2 sequence (whole entry): T1 sequence (P11597 whole entry)

clearance (Mus musculus): 31.6 mL/min/kg
Vd [3]: 3.4 L/kg
bioavailability [4]: 4%
Structure (SMILES): COc1ccc(C(C)C)cc1-c1ccc(C(F)(F)F)cc1CN1C[C@@H](c2cc(C(F)(F)F)cc(C(F)(F)F)c2)OC1=O

IC50 [1]: 0.133 µM
Structure (SMILES): COc1ccc(C(C)C)cc1-c1ccc(C(F)(F)F)cc1CN1CC(c2cc(C(F)(F)F)cc(C(F)(F)F)c2)OC1=O (racemic)

IC50 [1]: 14.2 µM
Structure (SMILES): COc1ccc(C(C)C)cc1-c1ccc(C(F)(F)F)cc1CN1C(=O)OCC1c1cc(C(F)(F)F)cc(C(F)(F)F)c1 (racemic)

Continued, molecule first:

Structure (SMILES): COc1ccc(C(C)C)cc1-c1ccc(C(F)(F)F)cc1CN1C[C@@H](c2ccccc2)OC1=O
IC50 [1]: 0.293 µM

Structure (SMILES): COC(=O)N(Cc1cc(C(F)(F)F)cc(C(F)(F)F)c1)Cc1cc(C(F)(F)F)ccc1-c1cc(C(C)C)ccc1OC
clearance [2]: 12.8 mL/min/kg
Vd [3]: 3.3 L/kg
bioavailability [4]: 5%

Structure (SMILES): COc1ccc(C(C)C)cc1-c1ccc(C(F)(F)F)cc1CN1C[C@H](c2ccccc2)OC1=O
IC50 [1]: 37.2 µM

Structure (SMILES): COC(=O)N(Cc1ccccc1)Cc1cc(C(F)(F)F)ccc1-c1cc(C(C)C)ccc1OC
IC50 [1]: 27.3 µM

Structure (SMILES): COc1ccc(C(C)C)cc1-c1ccc(C(F)(F)F)cc1CN1C[C@H](c2cc(C(F)(F)F)cc(C(F)(F)F)c2)OC1=O
inhibition [5]: < 50%
